Results on 4 compounds are retold here after PMC11410293 (Journal of hepatology, 2022).

Assay [1] relates to PDX283 tumors. Briefly: PDX283 xenograft tumor growth. Format: in vivo, NOD/SCID mice. The conditions noted are these: 1 mg/kg/mouse intraperitoneal 3 times per week for 3 weeks. Put shortly: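 Female NOD/SCID mice aged 6–8 weeks carried flank implants of the human CCA tumor. Dosing began once tumors were palpable (>25 mm³). Tumor growth was followed.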
Assay [2] concerns PDX283 tumors. Briefly: pharmacodynamics in PDX283 tumors. Format: in vivo, NOD/SCID mice. Particulars: CA3-treated mice, qRT-PCR. In general terms: In qPCR the cycle at which signal appears reflects the starting amount.
For assay [3], the system named is CCA patient-derived xenografts. Particulars: cited from earlier work.
The test system of another assay is cells from PDX283. Briefly: viability of cells isolated from PDX283 tumor, in vitro. Format: cell-based, human. Particulars: concentrations up to 16 μM.
For another assay, the system named is HuCCT-1 reporter cells. Kind of assay: luminescent reporter of TEAD-dependent transcription. It is filed as cell-based.

Take `O=S(=O)(c1ccc2c(c1)C(=NO)c1cc(S(=O)(=O)N3CCCCC3)ccc1-2)N1CCCCC1` [CA3]: the “growth of PDX283 tumors” value in the assay on PDX283 tumors [1] was “significantly decreased”. The “YAP target gene expression in tumors” value in the assay with PDX283 tumors [2] is reported as “Inhibition”.

As to `Cc1nc(Nc2ncc(C(=O)Nc3c(C)cccc3Cl)s2)cc(N2CCN(CCO)CC2)n1` [dasatinib], in assay [3], the “in vivo growth of CCA patient-derived xenografts” value is given as “inhibited”.

With `CCN1C(=O)N(c2c(F)c(OC)cc(OC)c2F)Cc2cnc3[nH]c(CN4CCOCC4)cc3c21` [pemigatinib], in the assay with cells from PDX283, the “sensitivity of PDX283 cells” value is recorded as “resistance”.

As to Verteporfin, the “global TEAD-dependent transcription” value in the assay with HuCCT-1 reporter cells is “decreased”.
